In ChEMBL document CHEMBL1157506, “Synthesis and pharmacological characterization of chiral pyrrolidinylfuran derivatives: the discovery of new functionally selective muscarinic agonists” (J Med Chem, 2008):

Legend:
[1] = Antagonist activity at muscarinic M1/M4 receptor in guinea pig lung assessed as effect on tissue contraction; format: functional, Cavia porcellus
[2] = biological target: T1, Muscarinic acetylcholine receptor M1 (Homo sapiens, UniProt P11229); assay: Displacement of [3H]NMS from human muscarinic M1 receptor expressed in CHO cells by liquid scintillation counter; format: cell-based
T1 sequence (P11229 whole entry): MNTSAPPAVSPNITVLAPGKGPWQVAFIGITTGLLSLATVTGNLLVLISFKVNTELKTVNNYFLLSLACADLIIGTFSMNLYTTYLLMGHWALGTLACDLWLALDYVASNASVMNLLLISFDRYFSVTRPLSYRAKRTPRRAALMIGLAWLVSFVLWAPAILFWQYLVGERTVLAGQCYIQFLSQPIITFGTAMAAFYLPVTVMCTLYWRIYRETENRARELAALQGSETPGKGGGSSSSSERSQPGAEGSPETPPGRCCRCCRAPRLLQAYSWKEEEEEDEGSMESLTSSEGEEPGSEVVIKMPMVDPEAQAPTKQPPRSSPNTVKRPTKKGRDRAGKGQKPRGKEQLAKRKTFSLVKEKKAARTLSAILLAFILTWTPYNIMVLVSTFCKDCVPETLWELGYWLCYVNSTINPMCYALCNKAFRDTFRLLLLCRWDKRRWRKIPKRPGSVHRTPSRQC

[3] = biological target: T2, Muscarinic acetylcholine receptor M2 (Homo sapiens, UniProt P08172); assay: Displacement of [3H]NMS from human muscarinic M2 receptor expressed in CHO cells by liquid scintillation counter; format: cell-based
T2 sequence (P08172 whole entry): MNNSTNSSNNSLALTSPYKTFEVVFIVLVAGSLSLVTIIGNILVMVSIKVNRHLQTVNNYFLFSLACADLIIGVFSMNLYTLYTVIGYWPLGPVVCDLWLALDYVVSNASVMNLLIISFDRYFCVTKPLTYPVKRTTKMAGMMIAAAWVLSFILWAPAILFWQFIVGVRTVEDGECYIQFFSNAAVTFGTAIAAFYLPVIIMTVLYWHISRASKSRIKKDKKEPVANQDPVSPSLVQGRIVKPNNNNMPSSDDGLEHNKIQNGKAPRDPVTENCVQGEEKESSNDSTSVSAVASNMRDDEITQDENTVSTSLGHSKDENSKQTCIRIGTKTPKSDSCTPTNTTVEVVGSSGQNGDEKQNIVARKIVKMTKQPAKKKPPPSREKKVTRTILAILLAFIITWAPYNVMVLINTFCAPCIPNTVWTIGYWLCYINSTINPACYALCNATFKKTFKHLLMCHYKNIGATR
Summary of the method: (§1)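 Membrane protein was 70 µg/mL for hm2, 50 µg/mL for hm4 and 25 µg/mL for hm5. Incubation was 120 min at room temperature in 25 mM sodium phosphate with 5 mM MgCl2, pH 7.4. GF/C filtration and scintillation counting followed; duplicates.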

[4] = biological target: Muscarinic acetylcholine receptor M3 (Homo sapiens, UniProt P20309); assay: Displacement of [3H]NMS from human muscarinic M3 receptor expressed in CHO cells by liquid scintillation counter; format: cell-based
[5] = biological target: T3, Muscarinic acetylcholine receptor M4 (Homo sapiens, UniProt P08173); assay: Displacement of [3H]NMS from human muscarinic M4 receptor expressed in CHO cells by liquid scintillation counter; format: cell-based; summary of the method: as §1
T3 sequence (P08173 whole entry): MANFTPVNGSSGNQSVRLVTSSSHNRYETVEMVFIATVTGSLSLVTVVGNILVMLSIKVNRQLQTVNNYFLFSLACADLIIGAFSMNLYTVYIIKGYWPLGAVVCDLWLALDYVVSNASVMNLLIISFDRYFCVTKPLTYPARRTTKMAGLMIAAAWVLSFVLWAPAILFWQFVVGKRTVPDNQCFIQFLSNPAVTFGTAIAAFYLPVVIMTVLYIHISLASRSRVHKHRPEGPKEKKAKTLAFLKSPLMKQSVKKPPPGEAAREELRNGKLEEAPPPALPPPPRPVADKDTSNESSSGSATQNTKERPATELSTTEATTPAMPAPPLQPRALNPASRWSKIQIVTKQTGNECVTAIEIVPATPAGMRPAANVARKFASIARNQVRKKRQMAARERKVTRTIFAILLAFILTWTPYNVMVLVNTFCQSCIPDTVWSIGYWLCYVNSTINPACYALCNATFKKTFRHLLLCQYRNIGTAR

[6] = biological target: T4, Muscarinic acetylcholine receptor M5 (Homo sapiens, UniProt P08912); assay: Displacement of [3H]NMS from human muscarinic M5 receptor expressed in CHO cells by liquid scintillation counter; format: cell-based; summary of the method: as §1
T4 sequence (P08912 whole entry): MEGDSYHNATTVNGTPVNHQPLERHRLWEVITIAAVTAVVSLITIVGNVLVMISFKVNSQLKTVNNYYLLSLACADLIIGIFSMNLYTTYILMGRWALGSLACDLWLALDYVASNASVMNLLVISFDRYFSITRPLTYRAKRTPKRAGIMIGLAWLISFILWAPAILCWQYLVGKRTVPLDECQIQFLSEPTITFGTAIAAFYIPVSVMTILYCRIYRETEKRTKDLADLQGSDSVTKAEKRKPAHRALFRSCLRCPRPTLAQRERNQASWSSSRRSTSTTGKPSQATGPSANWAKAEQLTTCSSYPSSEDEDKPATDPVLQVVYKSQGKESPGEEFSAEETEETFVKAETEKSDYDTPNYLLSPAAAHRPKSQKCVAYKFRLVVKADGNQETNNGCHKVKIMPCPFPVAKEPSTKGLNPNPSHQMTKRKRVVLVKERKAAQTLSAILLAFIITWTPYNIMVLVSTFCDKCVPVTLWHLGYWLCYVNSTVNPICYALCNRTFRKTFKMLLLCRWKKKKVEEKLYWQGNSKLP

[7] = Antagonist activity at muscarinic M1/M4 receptor in New Zealanda white rabbit vas deferens assessed as effect on isometric tissue contraction; format: functional, Oryctolagus cuniculus
Summary of the method: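 Rabbit vas deferens bathed at 30 °C with 10^-6 M yohimbine and 10^-8 M tripitramine to block α2-adrenoceptors and M2 receptors. Electrically stimulated with square-wave pulses (0.1 ms, 2 Hz, 10-15 V) and equilibrated 1 h. Isometric contractions recorded during a cumulative dose-response curve to McN-A-343. Responses are expressed as % of maximal control-curve response, with parallel reference-agonist-only tissues run.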

[8] = species on record: Cavia porcellus; assay: Intrinsic activity at muscarinic M2 receptor in guinea pig atrium assessed as effect on inotropic activity relative to control; format: tissue-based; conditions: Cardiac atrium
Summary of the method: (§2)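 Left atria in PSS at 30 °C, paced via platinum electrodes (1 ms, 1 Hz, 5-10 V). Inotropic force recorded isometrically after 2 h equilibration. A cumulative APE reference curve was obtained, then cumulative agonist curves. Responses are expressed as % of the control maximal response.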

[9] = Agonist activity at muscarinic M2 receptor in guinea pig atrium assessed as effect on inotropic activity; format: functional, Cavia porcellus, Cardiac atrium; summary of the method: as §2
[10] = species on record: Cavia porcellus; assay: Intrinsic activity at muscarinic M3 receptor in guinea pig ileum assessed as effect on tissue tension changes relative to control; format: tissue-based
Summary of the method: (§3)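 Ileum tension changes recorded isotonically after 30 min equilibration. APE curves were run at 30 min intervals; the first was discarded and the second was taken as control. Cumulative agonist curves followed, with responses expressed as % of the control maximum. Parallel reference-only tissues served as sensitivity checks.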

[11] = Agonist activity at muscarinic M3 receptor in guinea pig ileum assessed as effect on tissue tension changes; format: functional, Cavia porcellus; summary of the method: as §3
[12] = species on record: Cavia porcellus; assay: Intrinsic activity at muscarinic M1/M4 receptor in guinea pig lung assessed as effect on tissue contraction relative to control
[13] = Agonist activity at muscarinic M1/M4 receptor in guinea pig lung assessed as effect on tissue contraction; format: functional, Cavia porcellus
[14] = species on record: Oryctolagus cuniculus; assay: Intrinsic activity at muscarinic M1/M4 receptor in New Zealanda white rabbit vas deferens assessed as effect on isometric tissue contraction relative to control; format: tissue-based
Summary of the method: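 Vas deferens in solution with 10^-6 M yohimbine and 10^-8 M tripitramine at 30 °C, field-stimulated (0.1 ms, 2 Hz, 10-15 V). Contractions recorded isometrically after 1 h equilibration. A cumulative McN-A-343 reference curve was built, then cumulative curves to the test agonist. Responses are expressed as % of the control curve's maximum. Parallel reference-only tissues served as sensitivity checks.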

Sequence of Muscarinic acetylcholine receptor M3 (P20309 whole entry): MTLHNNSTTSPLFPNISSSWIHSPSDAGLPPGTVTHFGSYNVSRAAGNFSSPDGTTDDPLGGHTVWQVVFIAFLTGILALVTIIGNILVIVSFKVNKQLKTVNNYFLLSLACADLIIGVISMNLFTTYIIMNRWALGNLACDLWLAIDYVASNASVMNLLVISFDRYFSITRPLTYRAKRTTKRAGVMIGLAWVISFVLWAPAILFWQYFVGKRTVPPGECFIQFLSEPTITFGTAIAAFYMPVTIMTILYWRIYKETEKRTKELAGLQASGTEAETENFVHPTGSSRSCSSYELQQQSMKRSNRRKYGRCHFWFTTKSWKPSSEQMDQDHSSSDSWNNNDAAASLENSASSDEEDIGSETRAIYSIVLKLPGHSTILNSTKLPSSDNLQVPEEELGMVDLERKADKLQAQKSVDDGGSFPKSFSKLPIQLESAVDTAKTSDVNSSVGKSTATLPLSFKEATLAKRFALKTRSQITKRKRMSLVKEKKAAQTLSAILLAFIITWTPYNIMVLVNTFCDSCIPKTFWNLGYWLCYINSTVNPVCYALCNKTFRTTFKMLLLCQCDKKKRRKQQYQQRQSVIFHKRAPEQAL

| Compound | pKb [1] | Ki [2] [µM] | Ki [3] [µM] | Ki [4] [µM] | Ki [5] [µM] | Ki [6] [µM] | pKb [7] | Intrinsic activity [8] | pD2 [9] | Intrinsic activity [10] | pD2 [11] | Intrinsic activity [12] | pD2 [13] | Intrinsic activity [14] | pD2 [1] |
| --- | --- | --- | --- | --- | --- | --- | --- | --- | --- | --- | --- | --- | --- | --- | --- |
| Cc1ccc([C@H]2CCC[N+]2(C)C)o1.[I-] | <5 | 13.8 | 2.69 | 7.76 | 13.8 | 9.55 | 5.67 | 0.44 | 7.66 | 0.26 | 7.1 | – | – | – | – |
| C#CCOC(=O)C1=CCCN(C)C1 [ARECAIDINE PROPARGYL ESTER] | – | – | – | – | – | – | – | 1 | 8.67 | 1 | 7.64 | 1 | 5.56 | 1 | – |
| CN1CCC[C@@H]1c1ccco1 | <5 | 77.6 | 47.9 | 81.3 | 79.4 | 75.9 | – | 0.45 | 7.38 | 0.31 | 5.65 | – | – | 0.47 | – |
| Cc1ccc(C[N+](C)(C)C)o1 | – | 7.94 | 0.955 | 6.17 | 6.31 | 6.92 | – | – | – | – | – | – | – | – | – |
| c1coc(C2CCCN2)c1 (racemic) | – | 178 | 29.5 | 11.5 | 87.1 | 16.6 | – | – | – | – | – | – | – | – | – |
| Cc1ccc([C@@H]2CCCN2)o1 | 5 | 155 | 28.8 | 148 | 209 | 138 | <5 | 0.6 | 6.1 | 1 | 5 | – | – | – | – |
| Cc1ccc([C@H]2CCCN2C)o1 | <5 | 44.7 | 19.5 | 28.8 | 58.9 | 31.6 | <5 | 0.32 | 6.4 | 0.22 | 4.93 | – | – | – | – |
| C[N+](C)(C)CC#CCOC(=O)Nc1cccc(Cl)c1 | – | 1.95 | 3.24 | 2.4 | 9.12 | 3.8 | – | – | – | – | – | – | – | 1 | – |
| C[N+]1(C)CCC[C@@H]1c1ccco1.[I-] | – | 51.3 | 14.1 | 17.8 | 28.2 | 23.4 | – | 0.4 | 6.49 | 0.25 | 5.37 | – | – | 0.28 | <5 |
